Activity calls are given as the source filed them. No cut-off for these calls is given here.
Columns and labels:
[1] = test system: HeLa; test: Induction of apoptosis in human HeLa cells assessed as decrease in XIAP protein expression at 50 to 100 nM after 24 to 48 hrs by Western blot analysis; format: functional, cell-based
Outline: (§1)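 HeLa cells were treated for 24 or 48 h, washed in ice-cold PBS and lysed on ice for 30 min; lysates were spun at 15000g, 4 °C. 20 μg protein per lane on SDS-PAGE (7.5–15%), then PVDF. Blocked overnight at 4 °C, primary antibodies 2 h at room temperature, peroxidase secondary 60 min, ECL detection. Blots were reprobed for β-actin as loading control.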

[2] = test system: Jurkat; test: Cytotoxicity against human Jurkat cells after 72 hrs by MTT assay; format: functional, cell-based
Outline: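 8 × 10^3 cells/well were preincubated 18 h at 37 °C, 5% CO2, then given graded concentrations for 72 h, with final DMSO not above 0.25%. Viability was read by MTT. […] Mean ± SE from at least three experiments.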

[3] = test system: HeLa; test: Cytotoxicity against human HeLa cells after 72 hrs by MTT assay; format: functional, cell-based
[4] = test system: HL-60; test: Cytotoxicity against human HL60 cells after 72 hrs by MTT assay; format: functional, cell-based; details: HL-60, 72 h
[5] = test system: HT-29; test: Anticancer activity against human HT-29 cells xenografted in BALB/c nude mouse assessed as reduction in tumor volume at 100 mg/kg, ip administered on days 0,2 and 4 measured on day 24 relative to vehicle treated control; format: functional; parameters: scale not given: the % may be the effect or the level left; details: route intraperitoneal
Outline: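 HT-29 cells in log phase, resuspended in serum-free RPMI 1640 at 1 × 10^7 cells/mL, inoculated 0.2 mL subcutaneously in the back of nude mice. At ~300 mm3, 18 mice were randomized to vehicle or two treatment groups. Dosing: 100 mg/kg in DMSO, ip at 0.01 mL/g, on days 0, 2 and 4. Tumor volume by caliper as (LW2)/2 and body weight recorded; n = 6 per group, mean ± SEM.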

[6] = test system: HeLa; test: Induction of mitochondrial depolarization in human HeLa cells at 50 to 100 nM by JC1-based fluorescent staining; format: functional, cell-based; details: TDE = time-dependent effect
Outline: (§2)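 Mitochondrial membrane potential in HeLa cells after 24 or 48 h incubation, measured with the JC-1 dye by flow cytometry. Aggregates read as red (590 nm) and monomers as 530 nm; output is the percentage of depolarized cells. Mean ± SEM of three independent experiments.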

[7] = test system: HeLa; test: Induction of apoptosis in human HeLa cells assessed as decrease in cdc25c level at 50 to 100 nM after 24 hrs by Western blot analysis; format: functional, cell-based; details: in the assay text read “48 hrs” for “24 hrs”; outline: as §1
[8] = test system: LoVo; test: Cytotoxicity against human LoVo cells after 72 hrs by MTT assay; format: functional, cell-based
Outline: (§3)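 Cells seeded at 8 × 10^3 per well and left 18 h at 37 °C, 5% CO2, then given fresh medium with compound at a range of concentrations for 72 h; DMSO at most 0.25% final. Viability read by MTT relative to 0.25% DMSO-treated cells. […] LoVoDoxo kept in Ham's F12 with 0.1 μg/mL doxorubicin; A549-T12 kept in DMEM with 12 nM paclitaxel.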

[9] = test system: HeLa; test: Induction of mitochondrial depolarization in human HeLa cells assessed as JC1 aggregate level after 48 hrs by JC1-based fluorescent staining (reference value: 99.2%); format: functional; outline: as §2
[10] = test system: A549; test: Resistance ratio of IC50 for human A549-T12 cells to IC50 for human A549 cells; format: functional
[11] = test system: HeLa; test: Induction of cell cycle arrest in human HeLa cells assessed as increase in G2/M phase cells at 30 nM after 24 hrs by flow cytometry; format: functional, cell-based
Outline: (§4)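 5 × 10^5 exponentially growing HeLa cells were treated with 15–250 nM for 24 h, fixed in ice-cold 70% ethanol, then treated with lysis buffer containing RNase A and 0.1% Triton X-100. PI staining of DNA content, read by flow cytometry. Mean ± SEM of three independent experiments.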

[12] = test system: HeLa; test: Induction of apoptosis in human HeLa cells assessed as PARP cleavage at 50 to 100 nM after 24 to 48 hrs by Western blot analysis; format: functional, cell-based; outline: as §1
[13] = test system: LoVo; test: Cytotoxicity against human doxorubicin-resistant LoVo cells after 72 hrs by MTT assay; format: functional, cell-based; outline: as §3
[14] = test system: HT-29; test: Cytotoxicity against human HT-29 cells after 72 hrs by MTT assay; format: functional, cell-based; details: HT-29, 72 h
[15] = Inhibition of bovine tubulin polymerisation after 20 mins by turbidimetric analysis; parameters: species or system Bos taurus
Outline: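 Bovine brain tubulin at 10 μM was preincubated with varying compound concentrations in glutamate buffer at 30 °C, cooled to 0 °C, and 0.4 mM GTP added. Samples were warmed to 30 °C and assembly followed by turbidity at 350 nm.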

[16] = test system: CCRF-CEM; test: Resistance ratio of IC50 for human CEM/VBL100 cells to IC50 for human CEM cells; format: functional
[17] = test system: HeLa; test: Induction of ROS production in human HeLa cells at 50 to 100 nM after 24 to 48 hrs by HE staining-based flow cytometry; format: functional, cell-based
Outline: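 HeLa cells were exposed for 24 or 48 h, then stained with hydroethidine or H2-DCFDA for ROS and read by flow cytometry. DMSO ≤0.25%. Mean ± SEM of three independent experiments.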

[18] = test system: HeLa; test: Induction of cell cycle arrest in human HeLa cells assessed as increase in G2/M phase cells after 24 hrs by flow cytometry; format: functional, cell-based; outline: as §4
[19] = test system: HeLa; test: Induction of apoptosis in human HeLa cells assessed as caspase9 activation at 50 to 100 nM after 24 to 48 hrs by Western blot analysis; format: functional, cell-based; outline: as §1
[20] = test system: HeLa; test: Induction of apoptosis in human HeLa cells assessed as caspase3 activation at 50 to 100 nM after 24 to 48 hrs by Western blot analysis; format: functional, cell-based; outline: as §1
[21] = test system: HeLa; test: Induction of cell cycle arrest in human HeLa cells assessed as decrease in G1 phase cells at 15 to 250 nM after 24 hrs by flow cytometry; format: functional, cell-based; outline: as §4
[22] = biological target: T1, M-phase inducer phosphatase 3 (Homo sapiens) (UniProt P30307); test: Induction of cdc2 (Tyr15) dephosphorylation in human HeLa cells at 50 to 100 nM after 24 hrs by Western blot analysis
T1 sequence (whole entry): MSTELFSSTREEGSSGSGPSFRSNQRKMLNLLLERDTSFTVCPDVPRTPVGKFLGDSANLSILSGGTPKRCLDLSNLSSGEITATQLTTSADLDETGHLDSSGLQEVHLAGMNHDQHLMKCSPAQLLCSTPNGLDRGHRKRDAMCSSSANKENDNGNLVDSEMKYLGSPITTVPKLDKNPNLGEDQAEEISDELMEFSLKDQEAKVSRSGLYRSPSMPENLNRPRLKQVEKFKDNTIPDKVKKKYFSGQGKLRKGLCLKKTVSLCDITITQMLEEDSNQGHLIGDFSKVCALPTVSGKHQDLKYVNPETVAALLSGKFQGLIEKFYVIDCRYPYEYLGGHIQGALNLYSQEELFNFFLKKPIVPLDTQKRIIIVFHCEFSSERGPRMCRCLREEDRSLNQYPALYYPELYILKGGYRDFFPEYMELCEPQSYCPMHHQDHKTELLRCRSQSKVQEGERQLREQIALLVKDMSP

[23] = test system: HeLa; test: Induction of cell cycle arrest in human HeLa cells assessed as increase in cyclin B1 expression at 50 to 100 nM after 24 to 48 hrs by Western blot analysis; format: functional, cell-based; outline: as §1

## CCOc1ccc(-c2nnnn2-c2cc(OC)c(OC)c(OC)c2)cc1
[1]
  Activity: Active
[2]
  IC50: 0.16 nM
[3]
  IC50: 1.9 nM
[4]
  IC50: 1.3 nM
[5]
  Activity: 66%
[6]
  Activity: tde
[7]
  Activity: Active
[8]
  IC50: 1.1 nM
[9]
  Activity: 0.09%
[10]
  Ratio IC50: 1
[11]
  Activity: Active
[12]
  Activity: Active
[13]
  IC50: 0.7 nM
[14]
  IC50: 2.8 nM
[15]
  IC50: 1100 nM
[16]
  Ratio IC50: 0.2
[17]
  Activity: Active
[18]
  Activity: Dose-dependent effect
[19]
  Activity: Active
[20]
  Activity: Active
[21]
  Activity: Active
[22]
  induction: Active
[23]
  Activity: Active
